Results as given in ChEMBL document CHEMBL4004806, “Cyclocurcumin, an Antivasoconstrictive Constituent of Curcuma longa (Turmeric)” (J Nat Prod, 2017).

Experiments:
[1] = target: T1, Voltage-gated L-type calcium channel (Rattus norvegicus, UniProt P22002+Q02485+P27732); assay: Irreversible inhibition of 5-HT activated L-type calcium channel-mediated vasoconstriction in Sprague-Dawley rat aortic rings at 15 uM preincubated with aortic rings followed by 5-HT addition and subsequent compound wash out measured after 4 hrs
How it was run: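 Rat aortic rings in organ baths of Krebs-Ringer solution (pH 7.4, 37 °C, gassed with 95% O2/5% CO2). Rings were pretreated with compound, then contracted with 5-HT (reading I). Buffer was washed out, and 5-HT contraction was re-measured 4 h later (reading II). Isometric tension was recorded and expressed as percent of the 90 mM K+ contraction. Mean ± SEM, ≥3 independent experiments.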

[2] = target: T1, Voltage-gated L-type calcium channel; assay: Inhibition of L-type calcium channel in Sprague-Dawley rat aortic rings assessed as reduction in phenylephrine-induced vasoconstriction preincubated with aortic rings followed by phenylephrine addition
How it was run: (§1)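 Rat aortic rings in organ baths of Krebs-Ringer (pH 7.4, 95% O2/5% CO2, 37 °C) pretreated with compound. Contraction was then started by cumulative phenylephrine, serotonin or 60 mM K+. Isometric tension recorded by force transducer and expressed as percent of a prior 90 mM K+ contraction. Mean ± SEM, ≥3 independent experiments, ANOVA/Duncan or t test.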

[3] = system: Aorta; assay: Cytotoxicity against Sprague-Dawley rat aortic rings assessed as non-specific tissue damage at 5 to 25 uM after 30 mins by LDH release assay; format: tissue-based; conditions: 0.5 h
How it was run: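 Aortic rings exposed to compound for 30 min, then medium aliquots collected. Aliquot incubated in Tris-EDTA-NADH buffer (0.17 mM β-NADH, pH 7.4) for 10 min at 37 °C. Prewarmed 14 mM pyruvate added, and the fall in A340 was followed for 1 min as LDH activity. Mean ± SEM, ≥3 independent experiments.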

[4] = target: T1, Voltage-gated L-type calcium channel; assay: Inhibition of L-type calcium channel in Sprague-Dawley rat aortic rings assessed as reduction in phenylephrine-induced vasoconstriction at 25 uM preincubated with aortic rings followed by phenylephrine addition; how it was run: as §1
[5] = target: T1, Voltage-gated L-type calcium channel; assay: Inhibition of 60 mM K+ activated L-type calcium channel-mediated vasoconstriction in Sprague-Dawley rat aortic rings preincubated followed by 60 mM K+ addition; how it was run: as §1
[6] = target: T1, Voltage-gated L-type calcium channel; assay: Inhibition of L-type calcium channel in Sprague-Dawley rat aortic rings assessed as reduction in Bay K8644-induced vasoconstriction preincubated with aortic rings followed by Bay K8644 addition
How it was run: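 Aortic rings in organ baths (37 °C, 95% O2/5% CO2) pretreated with compound. Contraction was elicited by Bay K8644 (10−6 M) in 15 mM K+ buffer, pH 7.4, containing 0.026 mM EDTA. Tension expressed as percent of a prior 90 mM K+ response. Mean ± SEM, ≥3 independent experiments.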

[7] = target: T1, Voltage-gated L-type calcium channel; assay: Inhibition of L-type calcium channel in Sprague-Dawley rat aortic rings assessed as reduction in 5-HT-induced vasoconstriction at 5 to 25 uM preincubated with aortic rings followed by 5-HT addition; how it was run: as §1
[8] = target: T1, Voltage-gated L-type calcium channel; assay: Reversible inhibition of 5-HT activated L-type calcium channel-mediated vasoconstriction in Sprague-Dawley rat aortic rings at 25 uM preincubated with aortic rings followed by 5-HT addition and subsequent compound wash out measured after 4 hrs
How it was run: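 Organ-bath aortic rings (Krebs-Ringer, 37 °C) treated with compound, and a 5-HT contraction recorded. Buffer was washed out and the 5-HT contraction measured again 4 h later. Tension expressed relative to a 90 mM K+ response. Mean ± SEM, ≥3 independent experiments.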

[9] = system: Aorta; assay: Cytotoxicity against Sprague-Dawley rat aortic rings assessed as non-specific tissue damage after 24 hrs by TUNEL assay; format: tissue-based
How it was run: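 Aortic rings kept in MEM with 100 U/mL penicillin and 100 μg/mL streptomycin, exposed to compound or vehicle for 24 h at 37 °C in 95% air/5% CO2. Sections quenched with 0.3% H2O2, digested with 20 μg/mL Proteinase K, TdT-labelled with digoxigenin-dUTP for 1 h at 37 °C. Detection by HRP anti-digoxigenin (30 min, room temperature) and DAB, hematoxylin counterstain. Mean ± SEM, ≥3 independent experiments.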

[10] = target: T1, Voltage-gated L-type calcium channel; assay: Inhibition of L-type calcium channel in Sprague-Dawley rat primary VSMC assessed as reduction in 5-HT-induced MLC phosphorylation preincubated for 30 mins followed by 5-HT addition measured after 10 mins by Western blot method
How it was run: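 Primary VSMCs were released from rat aorta with collagenase and elastase. Cells pretreated with compound for 30 min, then stimulated with 10−5 M serotonin for 10 min. Lysed in RIPA with protease/phosphatase inhibitors, and pMLC and total MLC detected by SDS-PAGE Western blot with chemiluminescent imaging. Mean ± SEM, ≥3 experiments.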

[11] = target: T1, Voltage-gated L-type calcium channel; assay: Inhibition of L-type calcium channel in Sprague-Dawley rat primary VSMC assessed as reduction in 5-HT-induced calcium influx preincubated for 30 mins followed by 5-HT addition by Fura-2-AM dye based confocal microscopic method
How it was run: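 Enzymatically isolated rat aortic VSMCs on coverslips pretreated with compound for 30 min. Cells loaded 60 min with 1 μM fura-2/AM in PSS (pH 7.4) with 1% BSA, then superfused with PSS at 2 mL/min at 33 °C. Serotonin-evoked calcium rise imaged by 40× oil-objective fluorescence microscopy. Mean ± SEM, ≥3 experiments.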

[12] = target: T1, Voltage-gated L-type calcium channel; assay: Inhibition of L-type calcium channel in endothelium-denuded Sprague-Dawley rat aortic rings assessed as reduction in 5-HT-induced vasoconstriction at 5 to 25 uM preincubated with aortic rings followed by 5-HT addition; how it was run: as §1

## C[As](O)O
[1]
  inhibition (INH): Active

## COc1cc(/C=C/C(=O)CC(=O)/C=C/c2ccc(O)c(OC)c2)ccc1O [CURCUMIN]
[2]
  IC50: > 100 µM

## COc1cc(/C=C/C2=CC(=O)CC(c3ccc(O)c(OC)c3)O2)ccc1O (configuration not stated)
[3]
  Activity: Non-Toxic
[4]
  inhibition (INH): Active
[5]
  IC50: 18.5 µM
[5]; rat
  inhibition (INH): Dose-dependent effect
[6]
  IC50: 13.5 µM
[2]
  IC50: 14.9 µM
  pA2: 5.2
[2]; rat
  inhibition (INH): Dose-dependent effect
[7]
  inhibition (INH): Active
[8]
  inhibition (INH): Active
[9]
  Activity: Non-Toxic
[10]
  inhibition (INH): Active
[11]
  inhibition (INH): Dose-dependent effect
[12]
  inhibition (INH): Active

## COc1cc(/C=C/C(=O)CC(=O)/C=C/c2ccc(O)cc2)ccc1O
[4]
  inhibition (INH): Active
